Measured values reported in ChEMBL document CHEMBL3351926, “Altertoxins with potent anti-HIV activity from Alternaria tenuissima QUE1Se, a fungal endophyte of Quercus emoryi” (Bioorg Med Chem, 2014).
The source made the active and inactive calls. The calls are words filed in the database; no cut-off is given here.

How the values were obtained:
[1] = test system: Human immunodeficiency virus 1; assay: Antiviral activity against HIV1 infected in human A3.01 cells assessed as inhibition of viral replication at 0.5 ug/ml; assay type: functional
Summary of the method: (§1)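 A3.01 T lymphocytes were infected with HIV-1 LAV in the presence of compound at a single concentration, 1.5 or 0.5 μg/mL, chosen from the A3.01 cytotoxicity data. Supernatant virus was measured by reverse transcriptase assay, and inhibition was scored on the peak day of virus production. Controls were DMSO at a matching concentration, AZT at 10 and 20 μM, untreated infected cells and mock cells.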

[2] = test system: Human immunodeficiency virus 1; assay: Antiviral activity against HIV1 infected in human A3.01 cells assessed as inhibition of viral replication; assay type: functional, organism-based
Summary of the method: (§2)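 A3.01 T cells were infected with HIV-1 LAV in the presence of decreasing compound concentrations, lowered until viral replication reappeared. Virus in culture supernatants was measured by reverse transcriptase assay 9 days post-infection, the peak day for the untreated control. Replication was expressed as % of the untreated (concentration 0) control. Results are the mean and standard deviation of duplicate determinations, and IC50 was read from the dose–response curves.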

[3] = Therapeutic index, ratio of CC50 for human A3.01 cells to IC50 for HIV1 infected in human A3.01 cells; assay type: cell-based; conditions: A3.01 cells (uninfected for CC50; HIV1-infected for IC50)
Summary of the method: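 The index was calculated from A3.01 cytotoxicity data together with the IC50 for HIV-1 LAV replication in A3.01 cells. Replication was measured by supernatant reverse transcriptase assay 9 days post-infection on dose–response curves run in duplicate.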

[4] = test system: Human immunodeficiency virus 1; assay: Antiviral activity against HIV1 infected in human A3.01 cells assessed as inhibition of viral replication at 1.5 ug/ml; assay type: functional; summary of the method: as §1
[5] = test system: Human immunodeficiency virus 1; assay: Antiviral activity against HIV1 infected in human A3.01 cells assessed as complete inhibition of viral replication at 1.50 uM; assay type: functional, organism-based; summary of the method: as §2
[6] = test system: Human immunodeficiency virus 1; assay: Antiviral activity against HIV1 infected in human A3.01 cells assessed as complete inhibition of viral replication at 20 uM; assay type: functional, organism-based
Summary of the method: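 Human A3.01 T-lymphocytes infected with HIV-1 LAV strain while exposed to compound. Virus levels in culture supernatants measured by reverse transcriptase assay. Inhibition read on peak day of virus production, 9 days post-infection in the untreated control. Compared against untreated infected cells, DMSO vehicle at matching concentration, and uninfected mock cells.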

[7] = test system: Human immunodeficiency virus 1; assay: Antiviral activity against HIV1 infected in human A3.01 cells assessed as complete inhibition of viral replication at 2.20 uM; assay type: functional, organism-based; summary of the method: as §2

`O=C1CC[C@]2(O)c3c(ccc(O)c31)-c1ccc(O)c3c1[C@H]2[C@H]1O[C@H]1C3=O` showed an inhibition at 0.5 µg/mL [1] of 97%, an IC50 [2] of 210 nM and a selectivity ratio [3] of 6.5.

In the case of `O=C1C[C@@H](O)[C@H]2c3c(ccc(O)c31)-c1ccc(O)c3c1[C@H]2[C@H]1O[C@H]1C3=O`, the inhibition at 1.5 µg/mL [4] is reported as 97%, the IC50 [2] is reported as 90 nM and the selectivity ratio [3] is reported as 50.

In the case of `O=C1c2c(O)ccc3c2[C@H](c2ccc(O)c4c2[C@H]3[C@H]2O[C@H]2C4=O)[C@H]2O[C@@H]12`, the inhibition at 1.5 µg/mL [4] is reported as 97%, the IC50 [2] is reported as 290 nM and the inhibition [5] is reported as “Active”. For the same molecule, the selectivity ratio [3] was 15.

In the case of `Cc1cn([C@H]2C[C@H](N=[N+]=[N-])[C@@H](CO)O2)c(=O)[nH]c1=O`, the inhibition [6] is reported as “Active”.

For `O=C1C[C@H](O)[C@@H]2c3c(ccc(O)c31)-c1ccc(O)c3c1[C@@]2(O)CCC3=O` [ALTERTOXIN I], the inhibition at 1.5 µg/mL [4] was 97%, the IC50 [2] was 1420 nM and the inhibition [7] was “Active”. It also gave a selectivity ratio [3] of 3.

`O=C1C=C[C@H]2c3c(ccc(O)c31)-c1ccc(O)c3c1[C@H]2[C@H]1O[C@H]1C3=O` gave an inhibition at 1.5 µg/mL [4] of 33%.
